According to ChEMBL document CHEMBL1687827, “Profiling the Aspergillus fumigatus proteome in response to caspofungin” (2011):
Calls of active or inactive are those of the source. The rule behind the calls is not given here.

Assays:
Aspergillus fumigatus [1] = assay: Induction of change in PT repeat family protein level in iTRAQ114 labelled secreted fraction of drug-susceptible Aspergillus fumigatus KU80 delta-akuB at 0.12 ug/ml after 24 hrs in YPD medium by MS (MS/MS) analysis relative to control; assay type: functional
How it was run: (§1)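 Conidia at 1 × 10⁵/ml grown shaking at 37°C in YPD with or without 0.12 μg/ml caspofungin; mycelia filtered at 24 or 48 h. Secreted fraction taken from the filtrate; cell wall/plasma membrane pellet recovered after French-press lysis and a 5,000 × g spin. Proteins trypsin-digested and iTRAQ-labelled, drug vs no-drug channels at each time, then 2D LC-MS/MS. Protein ratio is the median of ratios from uniquely assigned peptides after median normalization.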

Aspergillus fumigatus [2] = assay: Induction of change in 60s ribosomal protein l21 protein level in iTRAQ114 labelled secreted fraction of drug-susceptible Aspergillus fumigatus KU80 delta-akuB at 0.12 ug/ml after 24 hrs in YPD medium by MS (MS/MS) analysis relative to control; assay type: functional; how it was run: as §1
Aspergillus fumigatus [3] = assay: Induction of change in allergen Asp F3 protein level in iTRAQ-116 labelled secreted fraction of drug-resistant Aspergillus fumigatus EMFR-S678P at 0.12 ug/ml after 48 hrs in YPD medium by MS (MS/MS) analysis relative to control; assay type: functional
How it was run: (§2)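 Conidia at 1 × 10⁵/ml were grown at 37°C, shaking at 225 rpm, in YPD with or without 0.12 μg/ml caspofungin for 24 or 48 h. The culture filtrate was kept as the secreted fraction. Mycelia were lysed by French press in HEPES/glycerol/EDTA/PMSF/DTT buffer, and the 5,000 × g pellet was washed to give CW/PM. Proteins were reduced, alkylated and trypsin-digested at 37°C overnight, then iTRAQ-labelled and run by 2D LC-MS/MS. Ratios are the median of unique-peptide ratios, median-normalized, versus the no-drug control.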

Aspergillus fumigatus [4] = assay: Induction of change in eukaryotic translation elongation factor 1 subunit Eef1-beta, putative protein level in iTRAQ-116 labelled secreted fraction of drug-resistant Aspergillus fumigatus EMFR-S678P at 0.12 ug/ml after 48 hrs in YPD medium by MS (MS/MS) analysis relative to control; assay type: functional; how it was run: as §2
Aspergillus fumigatus [5] = assay: Induction of change in conserved hypothetical gene expression in drug-susceptible Aspergillus fumigatus KU80 delta-akuB at 0.12 ug/ml after 24 hrs in YPD medium by microarray analysis relative to control; assay type: functional
How it was run: (§3)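 Mycelia grown in YPD ± 0.12 μg/ml caspofungin (1 × 10⁵ conidia/ml, 37°C, shaking) and harvested at 24 or 48 h. Total RNA extracted, DNase-treated and quality-checked; 2 μg labelled per TIGR SOP M007 and hybridized to whole-genome arrays. Three independent experiments with dye flip (6 replicates); drug vs untreated fold change.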

Aspergillus fumigatus [6] = assay: Induction of change in cytosolic small ribosomal subunit S4, putative gene expression in drug-susceptible Aspergillus fumigatus KU80 delta-akuB at 0.12 ug/ml after 24 hrs in YPD medium by microarray analysis relative to control; assay type: functional; how it was run: as §3
Aspergillus fumigatus [7] = assay: Induction of change in 60S ribosomal protein L10 protein level in iTRAQ-118 labelled cell wall fraction of drug-resistant Aspergillus fumigatus EMFR-S678P at 0.12 ug/ml after 24 hrs in YPD medium by MS (MS/MS) analysis relative to control; assay type: functional, organism-based; how it was run: as §2
Aspergillus fumigatus [8] = assay: Induction of change in 37S ribosomal protein S24 protein level in iTRAQ-118 labelled cell wall fraction of drug-resistant Aspergillus fumigatus EMFR-S678P at 0.12 ug/ml after 24 hrs in YPD medium by MS (MS/MS) analysis relative to control; assay type: functional, organism-based; how it was run: as §2
Aspergillus fumigatus [9] = assay: Antifungal activity against drug-resistant Aspergillus fumigatus EMFR-S678P assessed as change in hyphal morphology by RPMI medium; assay type: functional; details: read-out: MEC
How it was run: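 CLSI M38-A2 broth microdilution, run in triplicate in RPMI or YPD medium as the line specifies. Caspofungin was dissolved in sterile water. The minimum effective concentration (MEC) was the lowest concentration giving a significant change in hyphal morphology visible to the eye.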

Aspergillus fumigatus [10] = assay: Induction of change in extracellular conserved serine-rich protein level in iTRAQ-116 labelled secreted fraction of drug-resistant Aspergillus fumigatus EMFR-S678P at 0.12 ug/ml after 48 hrs in YPD medium by MS (MS/MS) analysis relative to control; assay type: functional; how it was run: as §2
Aspergillus fumigatus [11] = assay: Induction of change in 60s ribosomal protein yl17-b protein level in iTRAQ114 labelled secreted fraction of drug-susceptible Aspergillus fumigatus KU80 delta-akuB at 0.12 ug/ml after 24 hrs in YPD medium by MS (MS/MS) analysis relative to control; assay type: functional; how it was run: as §1
Aspergillus fumigatus [12] = assay: Induction of change in large subunit ribosomal protein L3 gene expression in drug-susceptible Aspergillus fumigatus KU80 delta-akuB at 0.12 ug/ml after 24 hrs in YPD medium by microarray analysis relative to control; assay type: functional
How it was run: (§4)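 Mycelia grown from 1 × 10⁵ conidia/ml in YPD at 37°C, 225 rpm, with or without 0.12 μg/ml caspofungin. Total RNA extracted, DNase-treated; 2 μg labelled per TIGR SOP M007 for whole-genome array hybridization. Three independent experiments with dye flip (6 replicates); >2-fold change deemed significant.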

Aspergillus fumigatus [13] = assay: Induction of change in 60s ribosomal protein l2 gene expression in drug-susceptible Aspergillus fumigatus KU80 delta-akuB at 0.12 ug/ml after 24 hrs in YPD medium by microarray analysis relative to control; assay type: functional; how it was run: as §3
Aspergillus fumigatus [14] = assay: Induction of change in ribosomal protein L29/heparin/heparan sulfate interacting gene expression in drug-susceptible Aspergillus fumigatus KU80 delta-akuB at 0.12 ug/ml after 24 hrs in YPD medium by microarray analysis relative to control; assay type: functional; how it was run: as §4
Aspergillus fumigatus [15] = assay: Induction of change in C2H2 transcription factor (Rpn4), putative gene expression in drug-susceptible Aspergillus fumigatus KU80 delta-akuB at 0.12 ug/ml after 48 hrs in YPD medium by microarray analysis relative to control; assay type: functional; how it was run: as §3
Aspergillus fumigatus [16] = assay: Induction of change in isocitrate dehydrogenase Idp1, putative protein level in iTRAQ-116 labelled secreted fraction of drug-susceptible Aspergillus fumigatus KU80 delta-akuB at 0.12 ug/ml after 48 hrs in YPD medium by MS (MS/MS) analysis relative to control; assay type: functional
How it was run: (§5)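 Conidia (1 × 10⁵/ml) grown in YPD, 37°C, 225 rpm, ± 0.12 μg/ml caspofungin; filtrate taken as secreted fraction, French-press lysate 5,000 × g pellet as cell wall/plasma membrane. Trypsin digests 8-plex iTRAQ-labelled (drug-free channels as references), pooled, 2D-chromatography, MS/MS. Median-normalized; protein ratio = median of unique-peptide ratios, log2 normalized.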

Aspergillus fumigatus [17] = assay: Induction of change in hypothetical protein locus AFUA_5G14680 level in iTRAQ-116 labelled secreted fraction of drug-susceptible Aspergillus fumigatus KU80 delta-akuB at 0.12 ug/ml after 48 hrs in YPD medium by MS (MS/MS) analysis relative to control; assay type: functional; how it was run: as §5
Aspergillus fumigatus [18] = assay: Induction of change in 14-alpha sterol demethylase Cyp51A protein level in iTRAQ-118 labelled cell wall fraction of drug-resistant Aspergillus fumigatus EMFR-S678P at 0.12 ug/ml after 48 hrs in YPD medium by MS (MS/MS) analysis relative to control; assay type: functional; how it was run: as §2

Compound: CC[C@H](C)C[C@H](C)CCCCCCCCC(=O)N[C@H]1C[C@@H](O)[C@@H](NCCN)NC(=O)[C@@H]2[C@@H](O)CCN2C(=O)[C@H]([C@H](O)CCN)NC(=O)[C@H]([C@H](O)[C@@H](O)c2ccc(O)cc2)NC(=O)[C@@H]2C[C@@H](O)CN2C(=O)[C@H]([C@@H](C)O)NC1=O [CASPOFUNGIN]
- fold change (FC) (Aspergillus fumigatus [1]): -3.5
- fold change (FC) (Aspergillus fumigatus [2]): -1
- fold change (FC) (Aspergillus fumigatus [3]): -1.52
- fold change (FC) (Aspergillus fumigatus [4]): -1.74
- fold change (FC) (Aspergillus fumigatus [5]): 15.2
- fold change (FC) (Aspergillus fumigatus [6]): 3.8
- Activity (Aspergillus fumigatus [7]): inactive
- Activity (Aspergillus fumigatus [8]): inactive
- minimal effective concentration (Aspergillus fumigatus [9]): > 16 µg/mL
- fold change (FC) (Aspergillus fumigatus [10]): -1.07
- fold change (FC) (Aspergillus fumigatus [11]): -1
- fold change (FC) (Aspergillus fumigatus [12]): 3.5
- fold change (FC) (Aspergillus fumigatus [13]): 3.9
- fold change (FC) (Aspergillus fumigatus [14]): 6.5
- fold change (FC) (Aspergillus fumigatus [15]): -2.4
- fold change (FC) (Aspergillus fumigatus [16]): -6.1
- fold change (FC) (Aspergillus fumigatus [17]): -2.5
- fold change (FC) (Aspergillus fumigatus [18]): 1.07
